The values below come from ChEMBL document CHEMBL2331191, “Design and synthesis of novel 1,2,3-triazole-dithiocarbamate hybrids as potential anticancer agents” (Eur J Med Chem, 2013).

Common to all, as to type: functional, cell-based
Assay [1] in a line: Cytotoxicity against human EC109 cells assessed as growth inhibition after 72 hrs by MTT assay. To be noted: ECa-109, 72 h. A digest of the protocol: (§1)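 Exponentially growing cells were seeded at 5×10^3 per well and held 24 h at 37 °C. Medium was then replaced with fresh medium containing a range of concentrations, and cells were exposed for 72 h. MTT (5 mg/mL) was added for 4 h at 37 °C, formazan was dissolved in DMSO and A570 was read. Triplicate wells per concentration, three experiments. IC50 was taken from dose–response curves of inhibition ratio.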

The subject of assay [2] is PC-3. Put plainly: Cytotoxicity against human PC3 cells assessed as growth inhibition after 72 hrs by MTT assay. To be noted: PC-3, 72 h. A digest of the protocol:
as §1
On the technique in general: Tetrazolium assays rely on reduction of a dye to a coloured formazan, in cell work by metabolically active cells.

For assay [3], the system named is MCF7. Put plainly: Cytotoxicity against human MCF7 cells assessed as growth inhibition after 72 hrs by MTT assay. Conditions: MCF7, 72 h. A digest of the protocol:
as §1

The subject of assay [4] is MGC-803. Put plainly: Cytotoxicity against human MGC803 cells assessed as growth inhibition after 72 hrs by MTT assay. To be noted: MGC-803, 72 h. A digest of the protocol: as §1

The IC50 is the concentration at which inhibition is half-maximal.

For `Cc1ccc(-n2cc(CSC(=S)N3CCN(C(=O)OC(C)(C)C)CC3)nn2)cc1`, the IC50 in assay [1] is 114 µM; in assay [2] it was over 128 µM; in assay [3], 74.2 µM; in assay [4], 48.3 µM.
For `Cc1cc(=O)oc2cc(OCCn3cc(CSC(=S)N4CCN(C(=O)OC(C)(C)C)CC4)nn3)ccc12`, in that order: over 128 µM, over 128 µM, 90.4 µM and 76.9 µM.
As for `CC(C)(C)OC(=O)N1CCN(C(=S)SCc2cn(Cc3ccc(Cl)cc3)nn2)CC1`, the IC50 in assay [1] is over 128 µM; in assay [2], over 128 µM; in assay [3] it was 2.96 µM; in assay [4], 9.79 µM.
As for `O=c1[nH]cc(F)c(=O)[nH]1` [FLUOROURACIL], the IC50 was found to be 3.34 µM in assay [1], 27.1 µM in assay [2] and 7.01 µM in assay [4].
Consider `CC(C)(C)OC(=O)N1CCN(C(=S)SCc2cn(Cc3cc(=O)oc4cc(O)ccc34)nn2)CC1`, for which the concentration for half-maximal inhibition (IC50) was over 128 µM in assay [1], 36.8 µM in assay [2], 10.4 µM in assay [3] and 4.96 µM in assay [4].
For `Cc1ccc(Cn2cc(CSC(=S)N3CCNCC3)nn2)cc1`, in that order: over 128 µM, 19.8 µM, 53.2 µM and 64.3 µM.
For `Fc1ccc(Cn2cc(CSC(=S)N3CCNCC3)nn2)cc1`, in that order: over 128 µM, over 128 µM, 49.9 µM and 32.5 µM.
For `COc1cc(Cn2cc(CSC(=S)N3CCN(C(=O)OCc4ccccc4)CC3)nn2)cc(OC)c1OC`, in that order: over 128 µM, over 128 µM, over 128 µM and 10.9 µM.
`CC(C)(C)OC(=O)N1CCN(C(=S)SCc2cn(-c3ccccc3F)nn2)CC1`: the IC50 in assay [1] was over 128 µM; in assay [2], over 128 µM; in assay [3] it was 89.6 µM; in assay [4], 119 µM.
Take `COc1ccc(-n2cc(CSC(=S)N3CCN(C(=O)OC(C)(C)C)CC3)nn2)cc1`: the IC50 in assay [1] is over 128 µM; in assay [2], over 128 µM; in assay [3], 93 µM; in assay [4], 87.3 µM.
Turning to `O=C(OCc1ccccc1)N1CCN(C(=S)SCc2cn(Cc3ccc(F)cc3)nn2)CC1`, the half-maximal inhibitory concentration (IC50) in assay [1] was 32 µM; in assay [2] it was over 128 µM; in assay [3], 10.3 µM; in assay [4], 17.6 µM.
For the compound `COc1cc(Cn2cc(CSC(=S)N3CCNCC3)nn2)cc(OC)c1OC`, the IC50 in assay [1] and in assay [2] was over 128 µM each time.
As to `CC(C)(C)OC(=O)N1CCN(C(=S)SCc2cn(-c3cccc(C(F)(F)F)c3)nn2)CC1`, the half-inhibitory concentration (IC50) in assay [1] was 69.3 µM; in assay [2], over 128 µM; in assay [3], 80.4 µM; in assay [4], 66.8 µM.
Take `S=C(SCc1cn(Cc2ccc(Cl)cc2)nn1)N1CCNCC1`: the IC50 in assay [1] and in assay [2] was over 128 µM in each case.
In the case of `COc1cc(Cn2cc(CSC(=S)N3CCN(C(=O)OC(C)(C)C)CC3)nn2)cc(OC)c1OC`, the IC50 in assay [1] is 44.4 µM; in assay [2], over 128 µM; in assay [3], 22.7 µM; in assay [4], 27.3 µM.
As for `COc1ccc(Cn2cc(CSC(=S)N3CCN(C(=O)OCc4ccccc4)CC3)nn2)cc1`, the IC50 was 58.3 µM in assay [1], over 128 µM in assay [2], 30.5 µM in assay [3] and 23.8 µM in assay [4].
For `CC(C)(C)OC(=O)N1CCN(C(=S)SCc2cn(Cc3ccc(Cl)c(Cl)c3)nn2)CC1`, the IC50 in assay [1] is over 128 µM; in assay [2] it was over 128 µM; in assay [3], 19.1 µM; in assay [4], 33.7 µM.
`O=C(OCc1ccccc1)N1CCN(C(=S)SCc2cn(Cc3ccc(Cl)cc3)nn2)CC1`: the IC50 is over 128 µM in assay [1], over 128 µM in assay [2], 27.5 µM in assay [3] and 31.3 µM in assay [4].
Turning to `CC(C)(C)OC(=O)N1CCN(C(=S)SCc2cn(Cc3ccc(F)cc3)nn2)CC1`, the 50% inhibitory concentration (IC50) is 58.9 µM in assay [1], over 128 µM in assay [2], 3.34 µM in assay [3] and 1.93 µM in assay [4].
For `Cc1ccc(Cn2cc(CSC(=S)N3CCN(C(=O)OCc4ccccc4)CC3)nn2)cc1`, in that order: 32.6 µM, over 128 µM, 37.8 µM and 9.37 µM.
For `O=C(OCc1ccccc1)N1CCN(C(=S)SCc2cn(Cc3ccccc3Cl)nn2)CC1`, in that order: 56.8 µM, over 128 µM, 21.4 µM and 15.5 µM.
Turning to `CC(C)(C)OC(=O)N1CCN(C(=S)SCc2cn(Cc3ccccc3F)nn2)CC1`, the concentration for half-maximal inhibition (IC50) was found to be 2.44 µM in assay [1], 11.6 µM in assay [2] and 5.67 µM in assay [3].
For the compound `O=C(OCc1ccccc1)N1CCN(C(=S)SCc2cn(Cc3ccc(Cl)c(Cl)c3)nn2)CC1`, the IC50 is 29.4 µM in assay [1], over 128 µM in assay [2], 10.6 µM in assay [3] and 7.14 µM in assay [4].
Turning to `S=C(SCc1cn(Cc2ccc(Cl)c(Cl)c2)nn1)N1CCNCC1`, the IC50 in assay [1] is over 128 µM.
Consider `Fc1ccccc1Cn1cc(CSC(=S)N2CCNCC2)nn1`, for which the half-maximal inhibitory concentration (IC50) in assay [1] is over 128 µM; in assay [2], 56.2 µM; in assay [3], 33.2 µM; in assay [4] it was 19.4 µM.
On the same counts, the results for `CC(C)(C)OC(=O)N1CCN(C(=S)SCc2cn(CCOc3ccc4ccc(=O)oc4c3)nn2)CC1` are over 128 µM, over 128 µM, 79.8 µM and 67 µM.
Turning to `COc1ccc(Cn2cc(CSC(=S)N3CCNCC3)nn2)cc1`, the IC50 in assay [1] and in assay [2] was over 128 µM throughout.
`O=C(OCc1ccccc1)N1CCN(C(=S)SCc2cn(Cc3ccccc3F)nn2)CC1`: the IC50 amounted to 27 µM in assay [1], 68.3 µM in assay [2], 7.95 µM in assay [3] and 5.06 µM in assay [4].
For `S=C(SCc1cn(Cc2ccccc2Cl)nn1)N1CCNCC1`, the IC50 was over 128 µM in assay [1], 38.9 µM in assay [3] and 45.2 µM in assay [4].
Regarding `COc1ccc(Cn2cc(CSC(=S)N3CCN(C(=O)OC(C)(C)C)CC3)nn2)cc1`, the IC50 in assay [1] is 36.8 µM; in assay [2], over 128 µM; in assay [3] it was 4.96 µM; in assay [4], 22.8 µM.
For `Cc1ccc(Cn2cc(CSC(=S)N3CCN(C(=O)OC(C)(C)C)CC3)nn2)cc1`, in that order: 47.9 µM, 17.2 µM, 19.7 µM and 3.49 µM.
